Results from ChEMBL document CHEMBL1129328, “Structure-activity studies of 6-(tetrazolylalkyl)-substituted decahydroisoquinoline-3-carboxylic acid AMPA receptor antagonists. 1. Effects of stereochemistry, chain length, and chain substitution” (J Med Chem, 1996).

What was measured:
Glutamate NMDA receptor [1] = assay: Binding affinity at N-methyl-D-aspartate glutamate receptor in rat cortical tissue by [3H]-CGS- 19755 displacement.
Procedure, shortened: (§1)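 Displacement of radioligand from rat cortical tissue membranes: [3H]CGS 19755 for NMDA sites, [3H]kainic acid for kainate sites. Each determination run in triplicate unless otherwise indicated.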

[2] = biological target: T1, Glutamate receptor ionotropic, AMPA (Rattus norvegicus, UniProt P19490+P19491+P19492+P19493); assay: Binding affinity at Ionotropic glutamate receptor AMPA in rat cortical tissue by [3H]AMPA displacement.
[3] = biological target: Glutamate receptor ionotropic, kainate; assay: Binding affinity at Ionotropic glutamate receptor kainate in rat cortical tissue by [3H]-kainic acid displacement.; procedure, shortened: as §1
[4] = biological target: Glutamate NMDA receptor (Rattus norvegicus) (UniProt P35439+Q00959+Q00960+Q00961+Q62645+Q8VHN2+Q9R1M7); assay: (§2) Compound was tested for NMDA receptor antagonistic activity by measuring its ability to inhibit depolarizations induced by 40 uM NMDA in rat cortical slice preparation.; format: functional
Procedure, shortened: (§3)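 Rat cortical slice (cortical wedge) preparation. Antagonism measured as inhibition of depolarizations evoked by 40 uM AMPA (a few cases 40 uM quisqualic acid instead) or 40 uM NMDA. Compounds were also applied alone to check for agonist activity.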

[5] = biological target: T1, Glutamate receptor ionotropic, AMPA; assay: AMPA receptor antagonistic activity as inhibition of depolarizations induced by 40 uM AMPA in rat cortical slice preparation; format: functional
[6] = biological target: Glutamate receptor ionotropic, kainate; format: functional
Glutamate NMDA receptor [7] = assay: as §2; format: functional
[8] = biological target: T1, Glutamate receptor ionotropic, AMPA; assay: Compound was tested for AMPA receptor antagonistic activity by measuring its ability to inhibit depolarizations induced by 40 uM quisqualic acid in rat cortical slice preparation.; format: functional; procedure, shortened: as §3
[9] = biological target: T1, Glutamate receptor ionotropic, AMPA; assay: Compound was tested for AMPA receptor antagonistic activity by measuring its ability to inhibit depolarizations induced by 40 uM AMPA in rat cortical slice preparation; format: functional; procedure, shortened: as §3

Row | Structure (SMILES) | IC50 (Glutamate NMDA receptor [1]) [µM] | IC50 [2] [µM] | IC50 [3] [µM] | inhibition [4] [%] | IC50 [5] [µM] | IC50 [6] [µM] | IC50 (Glutamate NMDA receptor [7]) [µM] | IC50 [8] [µM] | IC50 [9] [µM]
1 | CC(C[C@H]1CC[C@H]2CN[C@H](C(=O)O)C[C@H]2C1)c1nnn[nH]1 (stereo partly drawn) | > 100 | 4.21 | 27.3 | – | – | – | – | – | –
2 | O=C(O)[C@@H]1NCC[C@H]2CC(CCc3nnn[nH]3)CC[C@H]21 (stereo partly drawn) | 12.8 | > 100 | > 100 | 50 | > 100 | > 100 | – | – | –
3 | O=C(O)[C@@H]1C[C@H]2C[C@@H](OCc3nn[nH]n3)CC[C@H]2CN1 | 5.9 | 24 | 55 | – | 29.5 | > 100 | 28.3 | – | –
4 | O=C(O)C1Cc2cc(CCc3nnn[nH]3)ccc2CN1 (stereo not drawn) | > 10 | > 100 | > 10 | – | > 100 | > 100 | > 100 | – | –
5 | O=C(O)[C@@H]1C[C@H]2C[C@@H](CCc3nnn[nH]3)CC[C@@H]2CN1 | > 100 | > 100 | > 100 | – | > 100 | > 100 | > 100 | – | –
6 | O=C(O)[C@@H]1C[C@H]2C[C@@H](c3nnn[nH]3)CC[C@H]2CN1 | – | 12.8 | 31.8 | – | 40.9 | > 100 | 7.5 | – | –
7 | O=C(O)[C@@H]1C[C@H]2C[C@@H](CCCc3nnn[nH]3)CC[C@H]2CN1 | 27 | 16.8 | 18.7 | – | – | > 100 | > 100 | 22 | –
8 | O=C(O)[C@@H]1C[C@H]2C[C@@H](NCc3nn[nH]n3)CC[C@H]2CN1 | 11.5 | > 100 | > 100 | – | 69.3 | > 100 | 33.4 | – | –
9 | O=C(O)[C@H]1C[C@H]2CC(CCc3nnn[nH]3)CC[C@H]2CN1 (stereo partly drawn) | > 10 | > 100 | > 100 | – | > 100 | > 100 | > 100 | – | –
10 | O=C(O)[C@@H]1C[C@H]2C[C@H](OCc3nn[nH]n3)CC[C@H]2CN1 | 5.3 | > 100 | > 100 | – | > 100 | > 100 | 13.6 | – | –
11 | O=C(O)[C@@H]1C[C@H]2C[C@@H](C(Cc3nnn[nH]3)c3ccccc3)CC[C@H]2CN1 (stereo partly drawn) | 15.1 | 9.8 | > 100 | – | – | 23.6 | 100 | – | 9
12 | O=C(O)[C@@H]1C[C@H]2C[C@H](CCc3nnn[nH]3)CC[C@H]2CN1 | 60.6 | 59.6 | 180 | – | > 100 | > 100 | – | – | –
13 | CC(Cc1nnn[nH]1)[C@H]1CC[C@H]2CN[C@H](C(=O)O)C[C@H]2C1 (stereo partly drawn) | 53.2 | 3 | 35 | – | – | 58 | > 100 | – | 6
14 | O=C(O)[C@@H]1C[C@H]2C[C@@H](Cc3nnn[nH]3)CC[C@H]2CN1 | 0.94 | 84.5 | > 100 | – | – | > 100 | 1.4 | > 100 | –
15 | O=C(O)[C@@H]1C[C@H]2C[C@@H](CCCCc3nnn[nH]3)CC[C@H]2CN1 | > 100 | 57 | > 100 | – | 27.6 | < 100 | > 100 | – | –
16 | CN(Cc1nn[nH]n1)[C@H]1CC[C@H]2CN[C@H](C(=O)O)C[C@H]2C1 | 65.8 | > 100 | > 100 | – | > 100 | > 100 | > 100 | – | –
17 | O=CN(Cc1nn[nH]n1)[C@H]1CC[C@H]2CN[C@H](C(=O)O)C[C@H]2C1 | > 100 | 23.1 | > 100 | – | – | – | – | – | –
18 | O=C(O)[C@@H]1C[C@H]2C[C@@H](CCc3nn[nH]n3)CC[C@H]2CN1 [TEZAMPANEL ANHYDROUS] | – | – | 247 | – | 6 | 31.7 | 61.3 | – | –
